Reference: ChEMBL document CHEMBL4325832, “Novel Benzazole Derivatives Endowed with Potent Antiheparanase Activity” (J Med Chem, 2018)
Calls of active or inactive are those of the source. The calls are words filed in the database; no cut-off is given here.

Key:
Heparanase = target: T1, Heparanase (Homo sapiens, UniProt Q9Y251); assay: Inhibition of recombinant HPSE GS3 (unknown origin) using fondaparinux as substrate incubated for 3 hrs in absence of light by WST1 based colorimetry
T1 sequence (Q9Y251 whole entry): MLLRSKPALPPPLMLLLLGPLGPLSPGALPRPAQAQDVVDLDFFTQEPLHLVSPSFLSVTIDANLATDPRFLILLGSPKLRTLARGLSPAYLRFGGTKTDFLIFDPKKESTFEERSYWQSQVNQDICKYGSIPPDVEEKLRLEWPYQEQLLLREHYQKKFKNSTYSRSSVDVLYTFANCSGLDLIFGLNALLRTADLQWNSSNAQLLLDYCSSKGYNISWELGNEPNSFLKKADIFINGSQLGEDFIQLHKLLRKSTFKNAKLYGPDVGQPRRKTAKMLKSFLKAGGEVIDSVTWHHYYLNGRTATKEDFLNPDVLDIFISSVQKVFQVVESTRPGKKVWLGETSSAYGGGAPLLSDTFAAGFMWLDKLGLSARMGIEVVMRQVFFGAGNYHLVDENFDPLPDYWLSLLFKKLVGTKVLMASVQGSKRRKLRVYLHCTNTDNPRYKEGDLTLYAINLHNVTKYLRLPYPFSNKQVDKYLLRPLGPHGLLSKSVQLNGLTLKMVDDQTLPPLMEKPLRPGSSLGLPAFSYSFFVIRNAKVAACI

U-87 MG [1] = assay: Antiproliferative activity against human U87MG cells after 3 days by SRB assay
U2OS [2] = assay: Antiproliferative activity against human U2OS cells after 3 days by SRB assay
HT-1080 [3] = assay: Antiproliferative activity against human HT1080 cells after 3 days by SRB assay
U2OS [4] = assay: Inhibition of cell invasion in human U2OS cells at 10 uM after 24 hrs by SRB staining based matrigel invasion chamber assay relative to control; settings: read-out: INH
U-87 MG [5] = assay: Inhibition of cell invasion in human U87MG cells at 10 uM after 24 hrs by SRB staining based matrigel invasion chamber assay relative to control; format: functional
In short: (§1)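 HT1080, U87MG and U2OS cells pretreated with compound in complete medium for 24 h, harvested, resuspended in serum-free medium and seeded at 2.5 × 10^4 cells/filter into Growth Factor Reduced Matrigel-coated Transwell upper chambers. Same concentration in both upper and lower chambers. After 24 h, invaded cells SRB-stained and counted under microscope at 40X-100X. Student's 2-tailed t test, P<0.05.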

HT-1080 [6] = assay: Inhibition of cell invasion in human HT1080 cells at 10 uM after 24 hrs by SRB staining based matrigel invasion chamber assay relative to control; format: functional; in short: as §1
U2OS [7] = settings: Homo sapiens, 10 uM
A204 [8] = assay: Antiproliferative activity against human A204 cells assessed as inhibition of cell proliferation at 3.1 uM after 24 hrs by cell counting analysis relative to control; format: functional; design: scale not given: the % may be the effect or the level left
In short: (§2)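 CME-1 or A204 cells in RPMI plus 10% FBS, exposed to drug in DMSO or solvent alone for 24 h. Proliferation assessed by cell counting and expressed as percent inhibition versus control. DMSO final 0.5% (CME-1) or 0.25% (A204).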

HT-1080 [9] = assay: Downregulation of HPSE1 mRNA expression in human HT1080 cells at 1 uM after 24 hrs by qPCR analysis; format: functional, cell-based
In short: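 HT1080 cells treated 24 h with compound at 1 μM. Total RNA extracted and reverse-transcribed. HPSE-1 mRNA quantified by real-time qPCR using the ΔΔCt method, […]. Expressed as percent of untreated cells.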

A204 [10] = settings: Homo sapiens, 1.5 uM
Homo sapiens [11] = organism: Homo sapiens; settings: 1.5 uM
A204 [12] = assay: Antiproliferative activity against human A204 cells after 72 hrs by cell counting analysis; settings: A204, 72 h
A204 [13] = assay: Anti-invasive activity against human A204 cells after 24 hrs by SRB staining based matrigel invasion chamber assay; format: functional, cell-based
In short: (§3)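 CME-1 or A204 cells pretreated with drug in complete medium for 24 h, then resuspended in serum-free medium and placed in upper chamber of Growth Factor Reduced Matrigel-coated Transwells (1.2 × 10^5 CME-1 or 1.8 × 10^5 A204 cells/filter). Same drug concentration in both upper and lower chambers, 24 h. Invaded cells SRB-stained and counted microscopically. DMSO final 0.5% (CME-1) or 0.25% (A204).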

Homo sapiens [14] = organism: Homo sapiens; assay: Anti-invasive activity against human CME1 cells after 24 hrs by SRB staining based matrigel invasion chamber assay; format: functional, cell-based; in short: as §3
U-87 MG [15] = assay: Inhibition of cell invasion in human U87MG cells at 1 uM after 24 hrs by SRB staining based matrigel invasion chamber assay relative to control; format: functional, U-87MG ATCC; in short: as §1
U2OS [16] = assay: Inhibition of cell invasion in human U2OS cells at 1 uM after 24 hrs by SRB staining based matrigel invasion chamber assay relative to control; format: functional; in short: as §1
[17] = Antiproliferative activity against human CME1 cells assessed as inhibition of cell proliferation at 3.1 uM after 24 hrs by cell counting analysis relative to control; format: functional; design: scale not given: the % may be the effect or the level left; in short: as §2
HT-1080 [18] = assay: Inhibition of cell invasion in human HT1080 cells at 1 uM after 24 hrs by SRB staining based matrigel invasion chamber assay relative to control; format: functional; settings: HT-1080, 24 h; in short: as §1
[19] = Antiproliferative activity against human CME1 cells after 72 hrs by cell counting analysis

COc1ccc(C(=O)Nc2ccc(CNc3ccc(-c4nc5cc(CC(=O)NCB(O)O)ccc5o4)cc3F)cc2)cc1Br
IC50 (Heparanase): > 10 µM

COc1ccc(C(=O)Nc2ccc(CNc3ccc(-c4nc5cc(CC(=O)NCC(=O)O)ccc5[nH]4)cc3F)cc2)cc1Br
IC50 (U-87 MG [1]; u-87mg atcc): Not Active
IC50 (U2OS [2]; u2os): Not Active
IC50 (Heparanase): 0.64 µM
IC50 (HT-1080 [3]; ht-1080): Not Active
inhibition at 10 µM (U2OS [4]): < 50%
inhibition (U-87 MG [5]; U-87MG ATCC): inactive
inhibition (HT-1080 [6]): inactive

COc1ccc(C(=O)Nc2ccc(CNc3ccc(-c4nc5cc(CC(=O)N[C@@H](CCC(=O)O)C(=O)O)ccc5o4)cc3F)cc2)cc1Br
IC50 (U-87 MG [1]; u-87mg atcc): Not Active
IC50 (U2OS [2]; u2os): Not Active
inhibition (U2OS [7]): inactive
IC50 (HT-1080 [3]; ht-1080): Not Active
inhibition at 10 µM (U-87 MG [5]): 50 to 90%
inhibition at 10 µM (HT-1080 [6]; HT-1080, 24 h): 50 to 90%

COc1ccc(C(=O)Nc2ccc(CNc3ccc(-c4nc5cc(CC(=O)O)ccc5[nH]4)cc3)cc2)cc1Br
IC50 (Heparanase): > 10 µM

COc1ccc(C(=O)Nc2ccc(CNc3ccc(-c4nc5cc(CC(=O)N[C@@H](CCCCN)C(=O)O)ccc5o4)cc3F)cc2)cc1Br
IC50 (Heparanase): > 10 µM

COc1ccc(C(=O)Nc2ccc(CNc3ccc(-c4nc5ccccc5[nH]4)cc3F)cc2)cc1Br
Activity (A204 [8]): 5%
Activity (HT-1080 [9]): Active
IC50 (U-87 MG [1]; Homo sapiens, U-87 MG, 72 h): 2.8 µM
inhibition (A204 [10]): inactive
inhibition (Homo sapiens [11]): inactive
IC50 (U2OS [2]; Homo sapiens, U2OS, 72 h): 1.7 µM
IC50 (A204 [12]): 3.4 µM
Activity (A204 [13]): Dose-dependent effect
Activity (Homo sapiens [14]): Dose-dependent effect
inhibition at 1 µM (U-87 MG [15]): 50 to 90%
inhibition at 1 µM (U2OS [16]): 50 to 90%
Activity [17]: 15%
inhibition at 1 µM (HT-1080 [18]): 50 to 90%
IC50 [19]: 3.9 µM
IC50 (HT-1080 [3]; Homo sapiens, HT-1080, 72 h): 8.7 µM

COc1ccc(C(=O)Nc2ccc(CNc3ccc(-c4nc5cc(CC(=O)NCC(=O)O)ccc5o4)cc3F)cc2)cc1Br
IC50 (U-87 MG [1]; u-87mg atcc): Not Active
IC50 (U2OS [2]; u2os): Not Active
IC50 (HT-1080 [3]; ht-1080): Not Active

COc1ccc(C(=O)Nc2ccc(CNc3ccc(-c4nc5ccccc5[nH]4)cc3)cc2)cc1Br
Activity (HT-1080 [9]): inactive
IC50 (U-87 MG [1]; Homo sapiens, U-87 MG, 72 h): 2.7 µM
IC50 (U2OS [2]; Homo sapiens, U2OS, 72 h): 2.1 µM
inhibition at 1 µM (U-87 MG [15]): 50 to 90%
inhibition at 1 µM (U2OS [16]): 50 to 90%
inhibition at 1 µM (HT-1080 [18]): 50 to 90%
IC50 (HT-1080 [3]; Homo sapiens, HT-1080, 72 h): 3.1 µM

COc1ccc(C(=O)Nc2ccc(CNc3ccc(-c4nc5cc(CC(=O)O)ccc5o4)cc3)cc2)cc1Br
IC50 (Heparanase): > 10 µM
